Data reported in ChEMBL document CHEMBL1764962, “Selective biocatalytic aminolysis of (±)-epichlorohydrin: synthesis and ICAM-1 inhibitory activity of (S)-(+)-3-arylamino-1-chloropropan-2-ols” (Bioorg Med Chem, 2011).
In brackets after ≈: the same amount, converted by molar mass.

Assays:
[1] = Toxicity in human HUVEC assessed as maximum tolerable dose by trypan blue exclusion assay; format: cell-based; conditions: HUVEC cells, read-out: MTD
Method in brief: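 Primary human umbilical vein endothelial cells were isolated by mild trypsinization. They were grown in M199 with 15% heat-inactivated FCS, 2 mM L-glutamine, penicillin/streptomycin, amphotericin B, endothelial cell growth factor and heparin. Cells were subcultured at confluence with trypsin–EDTA and used at passages three to four. Viability was scored by trypan blue exclusion.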

[2] = system: HUVEC; test: Antiinflammatory activity in human HUVEC assessed as inhibition of TNF-alpha-induced ICAM-1 expression by modified ELISA; format: functional, cell-based
Method in brief: (§1)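 Primary human umbilical cord endothelial cells were isolated by mild trypsinization and grown in M199 with 15% heat-inactivated FCS, L-glutamine, antibiotics, endothelial cell growth factor and heparin, then used at passages 3–4. Cells were preincubated with compound, then given TNF-α (10 ng/ml) for 16 h and fixed with glutaraldehyde. Surface ICAM-1 was measured by cell-ELISA using anti-ICAM-1 mAb overnight at 4 °C, HRP anti-mouse secondary and OPD substrate (pH 4.5), reading A490.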

[3] = system: HUVEC; test: Antiinflammatory activity in human HUVEC assessed as inhibition of TNF-alpha-induced ICAM-1 expression at maximum tolerable dose of 40 ug/ml by modified ELISA; format: functional; method in brief: as §1
[4] = system: HUVEC; test: Antiinflammatory activity in human HUVEC assessed as inhibition of TNF-alpha-induced ICAM-1 expression at maximum tolerable dose of 30 ug/ml by modified ELISA; format: functional; method in brief: as §1
[5] = Homo sapiens, HUVEC, read-out: IC50

SMILES | MNTC [1] [µg/mL] | IC50 [2, 5] [µg/mL] | inhibition at 40 µg/mL [3] [%] | inhibition at 30 µg/mL [4] [%] | IC50 ([2]; huvec)
O[C@H](CCl)CNc1ccc(Br)cc1 | 40 | 31.6 (≈ 119 µM) | 76 |  | 
O[C@H](CCl)CNc1ccc(Cl)cc1 | 30 | 28.8 (≈ 131 µM) |  | 60 | 
O[C@H](CCl)CNc1ccccc1Cl | 40 | 33.1 (≈ 150 µM) | 86 |  | 
O[C@H](CCl)CNc1cccc(Cl)c1 | 30 |  |  | 24 | Not Active
Cc1ccc(NC[C@H](O)CCl)cc1 | 40 | 28.8 (≈ 144 µM) | 81 |  | 
O[C@H](CCl)CNc1ccccc1 | 30 | 39.8 (≈ 214 µM) |  | 38 | 
COc1ccc(OC)c(NC[C@H](O)CCl)c1 | 30 |  |  | 40 | Not Active
